Measured values pooled from the literature.
Compare with care: the assays were run in different laboratories.
Target: Ephrin type-A receptor 4 (EPHA4, Homo sapiens, UniProt P54764)

Compound | assay | setting | quantity | value
Nc1ncc(-c2nc(N3CCOCC3)nc(N3CCOCC3)n2)c(C(F)F)n1 | cell-free assay, competition with immobilised ligand | 10 µM | remaining binding | 94%
O=c1[nH]c2ccccc2n1C1CCN(Cc2ccc(-c3[nH]c4cc5ncnc5cc4nc3-c3ccccc3)cc2)CC1 | cell-free assay | 0.5 µM | remaining signal | 97.1%
Cc1nn(C)cc1-c1nc2c(N3CCN(Cc4ccc(Cl)cc4)CC3)c(Cl)cnc2[nH]1 | binding, competition with immobilised ligand | 1 µM | remaining binding | 100%
Cn1cc(-c2cccc(N3CCc4c(sc5c4CC(C)(C)C5)C3=O)c2CO)cc(Nc2ccncn2)c1=O | enzyme activity, inhibitor | 1 µM | inhibition | 3%
COc1cc(Nc2ncc(F)c(Nc3ccc4c(n3)NC(=O)C(C)(C)O4)n2)cc(OC)c1OC | binding, competition with immobilised ligand | 10 µM | inhibition | 69%
Cn1cncc1[C@](O)(COc1ccc(C#N)cc1-c1ccc(OC(F)(F)F)cc1)c1ccc(C#N)cc1 | cell-free assay, competition with immobilised ligand | 1 µM | remaining binding | 100%
CC(C)(C)c1cc(C=C(C#N)C#N)cc(Br)c1O | enzyme activity, inhibitor | 0.5 µM | remaining activity | 94.7%
Cn1cc(-c2cc(F)cc(N3CCn4c(cc5c4CCCC5)C3=O)c2CO)cc(Nc2ccc(N3CCN(C4COC4)CC3)cn2)c1=O | enzyme activity, inhibitor | 0.1 µM | inhibition | 12%
COc1ncccc1-c1cnn2ccc(N3CCN(C(=O)OC(C)C)CC3)nc12 | binding, competition with immobilised ligand | 1 µM | remaining binding | 100%
